Compounds with a hit are over-represented: about 5% of the library has one in this group of screens.
Beta apoptosis: inhibitors of cytokine-induced beta cell apoptosis, primary screen, luminescence | AID 435005, 2010 | INS-1E cytokine-induced death, ATP luminescence, 48 h; percent of positive-control rescue, neutral wells zero | 300,000 compounds, 0.8% hits | protection from apoptosis, % (test concentration not listed);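 active = Every replicate reaches about 75%, or at least half do and their mean reaches it too, limit read from the data; inconclusive = At least half of replicates reach the limit but their mean does not; inactive = Under half of replicates reach the limit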;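 note: 0% = cytokine-treated negative control wells and 100% = positive control rescue; higher means more ATP so stronger rescue from cytokine killing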
CSC inhib: cancer stem cell viability inhibitors, primary screen, luminescence | inhibition, % at 7.5 µM | cancer stem cell-like cells viability | 300,000 compounds, 1.1% hits; in the data active = inhibition above about 75%; inconclusive = no clear call, values can overlap the other calls; tested in HMLE shEcad cells
Mdm2-MdmX inh: inhibitors of human Mdm2-MdmX association, primary screen, cell-based, luminescence, split luciferase, SaOS-2, uHTS; SaOS-2 split-luciferase Mdm2/MdmX complementation; 330,000 compounds, 3% hits; inhibition, % at 8 µM;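 active = inhibition of at least 50% at 8 µM in the primary screen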
Target sequence (O15151 whole entry, looked up): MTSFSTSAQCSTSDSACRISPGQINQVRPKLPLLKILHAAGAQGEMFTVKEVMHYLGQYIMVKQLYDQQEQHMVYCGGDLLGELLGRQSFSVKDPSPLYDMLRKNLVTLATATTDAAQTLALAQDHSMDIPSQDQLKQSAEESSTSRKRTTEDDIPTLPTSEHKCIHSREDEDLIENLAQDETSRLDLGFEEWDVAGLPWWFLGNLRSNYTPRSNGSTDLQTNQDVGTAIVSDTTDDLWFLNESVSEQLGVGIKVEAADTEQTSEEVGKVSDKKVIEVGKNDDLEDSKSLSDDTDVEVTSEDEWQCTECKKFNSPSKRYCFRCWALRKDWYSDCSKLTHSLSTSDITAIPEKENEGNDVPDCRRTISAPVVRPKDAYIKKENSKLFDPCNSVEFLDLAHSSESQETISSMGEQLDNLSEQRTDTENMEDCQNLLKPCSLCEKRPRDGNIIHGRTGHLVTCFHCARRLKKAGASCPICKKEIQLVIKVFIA
Target sequence (Q00987 whole entry, looked up): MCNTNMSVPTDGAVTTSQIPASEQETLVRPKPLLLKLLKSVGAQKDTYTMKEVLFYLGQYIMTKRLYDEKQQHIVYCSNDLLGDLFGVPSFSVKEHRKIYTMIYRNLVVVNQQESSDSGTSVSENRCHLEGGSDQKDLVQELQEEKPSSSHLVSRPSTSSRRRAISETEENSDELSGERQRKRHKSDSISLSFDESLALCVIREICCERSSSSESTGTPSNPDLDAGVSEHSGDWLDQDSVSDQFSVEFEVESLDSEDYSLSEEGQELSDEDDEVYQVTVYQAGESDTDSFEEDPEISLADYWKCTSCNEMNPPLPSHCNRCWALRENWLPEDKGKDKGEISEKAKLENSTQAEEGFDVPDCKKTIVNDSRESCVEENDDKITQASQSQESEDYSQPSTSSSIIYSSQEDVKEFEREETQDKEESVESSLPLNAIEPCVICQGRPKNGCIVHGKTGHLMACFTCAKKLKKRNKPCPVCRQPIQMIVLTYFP
UPR XBP1 act: activators of adaptive XBP1 UPR arm, primary screen, cell-based, CHO-XBP1 luciferase reporter, luminescence, uHTS. IRE1-XBP1 UPR activation; percent of tunicamycin response, DMSO as zero. activation, % at 20 µM. 330,000 compounds, 0.33% hits. AID 463104, 2010;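 active = versus positive control, 20 µM dose yields 30% or more activation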;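 note: 100% = tunicamycin at 10 µg/mL and 0% = DMSO only wells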
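Material: CHO cell line with stable XBP1 luciferase reporter; buffer or medium: F12 medium containing 10% fetal bovine serum; compound: single point, 20 µM final compound, 1% DMSO; incubation: 6 h treatment, 37 °C; measured by: glow luminescence from Steady-Glo reagent; evaluation: activation, % of tunicamycin; control set: tunicamycin high, DMSO low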
UPR CHOP act: activators of apoptotic CHOP UPR arm, primary screen, cell-based, CHO-CHOP luciferase reporter, luminescence, uHTS | UPR activation; percent of tunicamycin response over DMSO baseline | activation, % at 10 µM | 330,000 compounds, 0.34% hits | AID 449763, 2010;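 active = at 10 µM dose, activation of 40% or more, normalized to positive control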;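 note: 100% = tunicamycin at 10 µg/mL and 0% = DMSO alone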
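Evaluation: % reporter activation, DMSO baseline versus tunicamycin full activation; System: CHO-CHOP luciferase reporter cell line; Input: 500 cells/well; Incubation: 6 h compound treatment, 37 °C; Measured by: Steady-Glo luciferase luminescence; Dosing: one dose, 10 µM in 0.5% DMSO; Buffer or medium: F12 medium, 10% FBS; Benchmarks: positive tunicamycin 10 µg/mL, negative DMSO alone.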
T cruzi repl: inhibitors of intracellular T. cruzi growth, primary screen, luminescence, NIH3T3 host cells | 300,000 compounds, 1.4% hits | T. cruzi beta-gal in NIH3T3, 90 h | inhibition, % (no concentration beside the values);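 active = mean inhibition across valid replicates above about 55%, limit read from the data; inconclusive = mean below that limit but half or more replicates reach it; inactive = mean below it, under half of replicates reach it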;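 note: signal also drops with host cell toxicity which is not excluded here; 0% = plate median of DMSO wells and 100% = zero luminescence signal; higher percent means less beta-gal luminescence so fewer parasites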
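Assay system: NIH/3T3 fibroblasts plus reporter T. cruzi. Amount: NIH/3T3 cells, 5,000 per well. Buffer or medium: DMEM, 2% fetal bovine serum. Doses: compound pinned at 50 nL/well, DMSO. Schedule: ≥90 h infection period, 3 h prior cell attachment. Signal: luminescent β-galactosidase signal after 60 min lysis. Read-out: parasite load inhibition, %.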
Mdm2-MdmX conf: Mdm2-MdmX complex disruptors, retested hits, confirmation, luminescence, single concentration. shares compounds with Mdm2-MdmX inh. Mdm2-MdmX binding, luminescent assay. inhibition, % at 8 µM. 10,000 compounds, 55% hits. AID 489028, 2010; in the data active = inhibition above about 40%
FLuc counter: full-length luciferase signal inhibition, confirmation, counter-screen for Mdm2/MdmX interaction inhibitor project, cell-based, single concentration, SaOS-2 | inhibition, % at 8 µM | SaOS-2 full-length luciferase counterscreen, luminescence | shares compounds with Mdm2-MdmX inh | AID 504607, 2011 | 6,200 compounds, 77% hits;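 active = mean inhibition at 8 µM reaching about 37%, which flags the compound as non-specific, limit read from the data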;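 note: p53-null SaOS-2 cells with luciferase driven by a doxycycline-inducible promoter; compound on cells about two nights before reading with doxycycline added after day one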
The depositor's hits bear a star; ? = inconclusive; . = no result shown.

SMILES	Beta apoptosis	CSC inhib	Mdm2-MdmX inh	UPR XBP1 act	UPR CHOP act	T cruzi repl	Mdm2-MdmX conf	FLuc counter
COc1ccccc1-c1nnc2n1N=C(c1ccc(O)c(O)c1)CS2	30.4	-14.2	50.3*	16.8	-1.6	-34.1	58.1*	139.8*
COc1ccc(C2=Nn3c(nnc3-c3ccccc3Cl)SC2)cc1OCC1CC1	17.3	.	73.0*	11.6	-0.2	.	56.6*	44.8*
CCOc1ccc2c3c(c(=O)oc2c1OCC)CCCC3	.	-2.8	23.1	1.4	2.7	26.2	.	.
NNC(=O)c1ccc(CN2CCCCC2)o1	-0.3	-9.9	-1.1	0.3	-2.5	-25.7	.	.
Cc1[nH]n(-c2nc(-c3ccc(Cl)cc3)cs2)c(=O)c1N=Nc1ccc(O)cc1	51.5	-1.6	63.4*	-4.1	31.8	?	35.9	83.2*
COc1ccc(CNCCC(c2ccccc2)c2ccc(OC(C)C)cc2)cc1OC (stereo not drawn)	41.8	9.5	75.0*	-2.4	1.4	26.2	26.3	.
O=C(O)c1ccccc1C(=O)NC1CCCc2ccccc21 (stereo not drawn)	-1.9	-5.3	21.5	-5.3	-0.7	-8.3	.	.
Cc1cc(NC(=O)c2ccc(F)cc2F)n(-c2nc3ccccc3[nH]2)n1	16.3	-1.3	65.8*	3.4	5.0	-9.0	39.8	29.6
Cn1c(=O)[nH]c(=O)c2c1nc(Br)n2CCCSc1nc2ccccc2o1	1.8	.	65.1*	0.4	-0.1	62.8*	56.2*	97.6*
Cn1nc(C(F)(F)F)c(C#N)c1N1CCN(c2ccc(F)cc2)CC1	-4.8	-15.9	56.3*	3.4	-3.1	-23.7	20.4	.
CCN(CC)C(=O)Cn1c(C)c(/C=C/c2cc[n+](C)cc2)c2ccccc21	-5.2	-6.7	10.6	-5.1	0.0	5.5	.	.
CCCCn1c(SCC(=O)N2CCCC2)nc2cc(S(N)(=O)=O)ccc21	-0.9	-6.0	4.1	0.4	-0.2	-2.1	.	.
CN1C(=O)c2cccc3c(S(=O)(=O)Nc4ccccc4F)ccc1c23	-2.2	8.4	51.1*	-1.8	0.1	-1.3	18.6	.
COc1ccc(C(=O)Nc2ccccc2C(=O)Nc2ccncc2)cc1	12.2	-6.8	5.9	2.7	4.2	?	.	.
C=CCC[C@H](Cc1ccc(F)cc1)C(=O)OC[C@H](Cc1c[nH]c2ccccc12)NC(=O)[C@@H](CC=C)CC(=O)N[C@@H](CO)Cc1ccccc1	52.3	39.2	77.4*	13.6	10.6	.	42.1*	49.0*
NC1=NC[C@H](c2ccccc2)N1CCCCC1CCCCC1	38.5	-0.3	50.8*	-2.9	0.1	49.7	28.4	.
CCOc1ccc2nc(N(CCN(C)C)C(=O)/C=C/c3cccs3)sc2c1	-2.5	5.6	64.6*	-4.6	4.5	21.7	30.9	.
Cc1sc2nc(C(C)C)nc(SCC(=O)N3c4ccccc4CC3C)c2c1C (stereo not drawn)	-3.4	30.9	56.0*	2.3	1.5	18.3	26.8	.
O=C(NC1CCCC1)C(c1ccc(F)cc1)N(Cc1ccc(F)cc1)C(=O)c1ccn[nH]1 (stereo not drawn)	-0.5	-9.8	-11.8	-3.2	-0.2	13.6	.	.
CCc1ccc(NC(=O)CS(=O)CC(=O)Nc2ccc(N3CCOCC3)cc2)cc1 (stereo not drawn)	.	4.1	9.8	-0.5	1.4	-9.9	.	.
Cc1cccc(NC(=O)c2nc[nH]c2C(=O)NCCN(CCNC(=O)c2[nH]cnc2C(=O)Nc2cccc(C)c2)CCNC(=O)c2[nH]cnc2C(=O)Nc2cccc(C)c2)c1	-6.2	27.9	85.9*	-1.4	2.1	.	50.5*	38.8*
CC(=O)NCCC(=O)NCc1ccc(F)cc1	-6.7	11.1	-24.2	-1.9	-1.6	3.4	.	.
COc1cc(/C=N/Nc2nc(Nc3ccccc3)nc(N3CCOCC3)n2)ccc1OC(=O)c1ccco1	-4.0	13.7	51.9*	8.4	8.9	62.3*	21.2	.
COc1ccc(NC(=O)C2(S(=O)(=O)c3ccc(C)cc3)CC2)cc1	-3.7	.	8.4	4.1	1.7	-1.0	.	.
CCN(Cc1ccncc1)C(=O)c1cccs1	2.4	7.3	13.1	5.7	-0.3	-17.3	.	.
SMILES	Beta apoptosis	CSC inhib	Mdm2-MdmX inh	UPR XBP1 act	UPR CHOP act	T cruzi repl	Mdm2-MdmX conf	FLuc counter
O=C(Nc1nccs1)C1CCCN1/C=C/C(=O)C(F)(F)F (stereo not drawn)	.	11.1	8.4	-0.9	-0.4	-5.7	.	.
CC(=O)N(C)c1ccc(OCC(O)Cn2c3ccc(Cl)cc3c3cc(Cl)ccc32)cc1 (stereo not drawn)	25.5	105.4*	82.1*	19.8	7.8	48.4	44.6*	53.5*
COc1ccc(C)cc1N(C(=O)c1ccccc1F)c1nc2ccccc2s1	-1.0	2.6	18.7	-2.5	-0.8	-0.5	.	.
CC(=O)c1ccc(S(=O)(=O)NC2CC(=O)N(c3ccc(C)c(C)c3)C2)cc1 (stereo not drawn)	6.5	-4.8	11.1	-1.1	-2.7	-0.5	.	.
COc1ccc(S(=O)(=O)N(C)c2ccc(C(N)=O)cc2)cc1	-7.8	-3.7	11.6	-1.6	1.8	-9.0	.	.
O=C(NCC1COc2ccccc2O1)c1ccc(F)c(S(=O)(=O)N2CCOCC2)c1 (stereo not drawn)	.	.	7.8	0.2	-0.8	.	.	.
Cc1cc(Br)ccc1SCC(=O)OC/C(O)=C(\C#N)c1nc2ccccc2[nH]1	1.2	2.5	82.6*	-0.5	0.8	10.7	-1.9	.
COc1ccccc1CN(Cc1nc2ccccc2c(=O)[nH]1)S(=O)(=O)c1ccc2ccccc2c1	7.8	37.2	71.7*	-3.6	2.3	35.8	14.2	.
CC1CCCC(C)N1C(=O)COc1ccc(C(=O)N/N=C/c2ccc(C(=O)O)cc2)cc1 (stereo not drawn)	1.5	-7.3	-25.9	-1.2	1.4	1.0	.	.
CCOC(=O)C(C)Oc1cccc2c(=O)n(CC(=O)NCc3ccc4c(c3)OCO4)ccc12 (stereo not drawn)	16.6	54.9	53.8*	7.5	-1.2	-14.6	58.9*	56.8*
CCc1nnc(NC(=O)CCS(=O)(=O)c2ccccc2)s1	-22.6	1.3	51.2*	-3.1	-1.3	-10.0	24.5	.

From PubChem BioAssay
